Consider eight compounds from ChEMBL document CHEMBL1147365, “A screen for inhibitors of DNA recombination: identification of two new spirostanol glycosides from Chamaedorea linearis” (J Nat Prod, 1993).

Assay [1] has as its system Saccharomyces cerevisiae. Nature of the assay: DNA damaging activity against […] assessed as drug concentration required to produce 12 mm zone of inhibition up to 800 ug/well by agar diffusion assay. Particulars: W303-1A. The assay is classed as functional, organism-based. For orientation: In agar diffusion tests the substance spreads into inoculated agar from a disc or well.

For assay [2], the system named is L1210. Kind of assay: Antiproliferative activity against mouse L1210 cells. The assay is classed as functional, cell-based. In short, it runs like this: (§1)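 Murine L1210 cells were grown in suspension culture and proliferation was measured.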
Assay [3] concerns Saccharomyces cerevisiae. Kind of assay: DNA damaging activity against […] assessed as drug concentration required to produce 12 mm zone of inhibition by agar diffusion assay. In kind it is functional, W303-1A.
For assay [4], the system named is L1210. Kind of assay: Antiproliferative activity against mouse L1210 cells up to 32 uM. In kind it is functional, cell-based. The procedure, abridged: as §1

Activity calls are given as the source filed them. The calls are words filed in the database; no cut-off is given here.

Regarding `C[C@@H]1O[C@@H](O[C@H]2C[C@@H](O)[C@]3(CO)[C@H]4[C@H](O)C[C@]5(C)[C@@H](C6=CC(=O)OC6)CC[C@]5(O)[C@@H]4CC[C@]3(O)C2)[C@H](O)[C@H](O)[C@H]1O`, the outcome in assay [1] was inactive. Broadly, the IC50 is the concentration at which inhibition is half-maximal. `C[C@H]1CC[C@@]2(OC1)O[C@H]1C[C@H]3[C@@H]4CC[C@H]5C[C@@H](O)C[C@@H](O[C@H]6O[C@@H](C)[C@@H](O)[C@@H](O)[C@@H]6O)[C@]5(C)[C@H]4CC[C@]3(C)[C@H]1[C@@H]2C` [BRISBAGENIN FUCOSIDE] displayed an IC50 in assay [2] of 5 µM. The IC12 in assay [3] turned out to be 2.6 µg. Besides, the result in assay [4] was inactive. On to `C[C@H]1CC[C@@]2(OC1)O[C@H]1C[C@H]3[C@@H]4CC[C@H]5C[C@@H](O)C[C@@H](O[C@H]6O[C@@H](C)[C@@H](OS(=O)(=O)O)[C@@H](O)[C@@H]6O)[C@]5(C)[C@H]4CC[C@]3(C)[C@H]1[C@@H]2C`, for which, in assay [3], the IC12 turned out to be 3.5 µg. For the same compound, the result in assay [4] was inactive. Regarding `C[C@H]1O[C@@H](O[C@H]2[C@@H](O)C[C@H](O[C@H]3[C@@H](O)C[C@H](O[C@H]4CC[C@@]5(C)[C@H](CC[C@@H]6[C@@H]5CC[C@]5(C)[C@@H](C7=CC(=O)OC7)[C@@H](O)C[C@]65O)C4)O[C@@H]3C)O[C@@H]2C)C[C@H](O)[C@@H]1O`, in assay [1], the outcome was inactive. As for `CO[C@H]1[C@H](O)[C@H](O[C@H]2CC[C@@]3(C)[C@H](CC[C@@H]4[C@@H]3CC[C@]3(C)[C@@H](C5=CC(=O)OC5)CC[C@]43O)C2)O[C@@H](C)[C@@H]1O`, in assay [1], the outcome was inactive. On the same count and under the same terms, under `C[C@@H]1O[C@@H](O[C@H]2CC[C@]3(C=O)[C@H]4CC[C@]5(C)[C@@H](C6=CC(=O)OC6)CC[C@]5(O)[C@@H]4CC[C@]3(O)C2)[C@H](O)[C@H](O)[C@H]1O` stands “inactive”. The same measure, in the same setting: under `CO[C@H]1C[C@H](O[C@H]2CC[C@]3(C=O)[C@H]4CC[C@]5(C)[C@@H](C6=CC(=O)OC6)CC[C@]5(O)[C@@H]4CC[C@]3(O)C2)O[C@H](C)[C@H]1O[C@H]1O[C@@H](CO)[C@H](O[C@@H]2O[C@H](CO)[C@@H](O)[C@H](O)[C@H]2O)[C@@H](O)[C@@H]1O` stands “inactive”.

Consider `C[C@H]1O[C@@H](O[C@H]2[C@@H](O)C[C@H](O[C@H]3[C@@H](O)C[C@H](O[C@H]4CC[C@@]5(C)[C@H](CC[C@@H]6[C@@H]5C[C@@H](O)[C@]5(C)[C@@H](C7=CC(=O)OC7)CC[C@]65O)C4)O[C@@H]3C)O[C@@H]2C)C[C@H](O)[C@@H]1O`, for which the outcome in assay [1] was inactive.
